The values that follow come from ChEMBL document CHEMBL2046311, “Design, synthesis, and molecular hybrids of caudatin and cinnamic acids as novel anti-hepatitis B virus agents” (Eur J Med Chem, 2012).

For data set [1], the system named is Hepatitis B virus. Briefly: Antiviral activity against Hepatitis B virus infected in human HepG2(2.2.15) cells assessed as inhibition of viral surface antigen secretion by ELISA. It is filed as functional, organism-based. In short, it runs like this: (§1)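 HepG 2.2.15 cells in RPMI-1640 with 10% fetal calf serum at 37 °C, 5% CO2. Compounds dissolved in DMSO, culture DMSO below 2.5 μL/mL. Secreted HBeAg and HBsAg measured by ELISA. IC50 values are means of at least two experiments.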

Data set [2] has as its system Hepatitis B virus. Briefly: Antiviral activity against Hepatitis B virus infected in human HepG2(2.2.15) cells assessed as inhibition of viral e antigen secretion by ELISA. The data set is classed as functional, organism-based. The procedure, abridged: as §1
The nature of data set [3]: Cytotoxicity against human HepG2(2.2.15) cells by modified-MTT assay. The data set is classed as cell-based. In short, it runs like this: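 HepG 2.2.15 cells in RPMI-1640 with 10% fetal calf serum at 37 °C, 5% CO2. Compounds in DMSO, final DMSO below 2.5 μL/mL. Viability read by modified MTT method. CC50 is the mean of at least two experiments.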
The nature of data set [4]: Selectivity index, ratio of CC50 for human HepG2(2.2.15) cells to IC50 for Hepatitis B virus infected in human HepG2(2.2.15) cells assessed as inhibition of viral surface antigen secretion. The data set is classed as functional. The procedure, abridged:
(§2)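 SI calculated as CC50 (MTT, HepG 2.2.15) divided by IC50 for the named read-out (HBV DNA by real-time PCR, or HBeAg or HBsAg secretion by ELISA), in the same cell line.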

Data set [5] can be described thus: Selectivity index, ratio of CC50 for human HepG2(2.2.15) cells to IC50 for Hepatitis B virus infected in human HepG2(2.2.15) cells assessed as inhibition of viral e antigen secretion. The data set is classed as functional. The procedure, abridged:
as §2

Data set [6] has as its system Hepatitis B virus. As to the kind of experiment: Antiviral activity against Hepatitis B virus infected in human HepG2(2.2.15) cells assessed as inhibition of viral DNA replication by PCR analysis. It is filed as functional, organism-based. In short, it runs like this:
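HepG 2.2.15 cells grown in RPMI-1640 with 10% fetal calf serum, […] and penicillin/streptomycin at 37 °C, 5% CO2. Compounds added in DMSO, kept below 2.5 μL/mL. HBV DNA quantified by SYBR Green real-time PCR with HBV-specific primers spanning 541–591 bp. IC50 values are means of at least two experiments.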

Data set [7] can be described thus: Selectivity index, ratio of CC50 for human HepG2(2.2.15) cells to IC50 for Hepatitis B virus infected in human HepG2(2.2.15) cells assessed as inhibition of viral DNA replication. It is filed as functional. In short, it runs like this: as §2

SMILES strings stand for the structures. pIC50: −log10 of the molar value.

For `CC(=O)[C@]1(O)CC[C@@]2(O)[C@]1(C)[C@H](OC(=O)/C=C(\C)C(C)C)C[C@@H]1[C@@]3(C)CC[C@H](OC(=O)/C=C/c4ccc(Br)cc4)CC3=CC[C@]12O`, the pIC50 in the data set on Hepatitis B virus [1] is 4.44; in the data set with Hepatitis B virus [2] it was 3.31; in the data set with Hepatitis B virus [6] it was 4.80. In data set [3], this compound had a CC50 greater than 1290 µM. The figures for the “Ratio CC50/IC50” value in data set [4], in data set [5] and in data set [7] were greater than 35.5, greater than 2.7 and greater than 80.6, respectively.

Take `CC(=O)[C@]1(O)CC[C@@]2(O)[C@]1(C)[C@H](OC(=O)/C=C(\C)C(C)C)C[C@@H]1[C@@]3(C)CC[C@H](OC(=O)/C=C/c4cccc([N+](=O)[O-])c4)CC3=CC[C@]12O`: the pIC50 was 4.30 with Hepatitis B virus [1], 3.68 in the data set with Hepatitis B virus [2] and 4.25 in the data set with Hepatitis B virus [6]. The compound also showed a 50% cytotoxic concentration (CC50) in data set [3] greater than 1590 µM. Further, the “Ratio CC50/IC50” value in data set [4] is reported as greater than 31.7; in data set [5], greater than 7.7; in data set [7], greater than 28.1.

For `CC(=O)Oc1ccc(/C=C/C(=O)O[C@H]2CC[C@@]3(C)C(=CC[C@]4(O)[C@@H]3C[C@@H](OC(=O)/C=C(\C)C(C)C)[C@@]3(C)[C@]4(O)CC[C@@]3(O)C(C)=O)C2)cc1`, the pIC50 in the data set with Hepatitis B virus [1] was greater than 5.16; in the data set on Hepatitis B virus [2], 3.64; with Hepatitis B virus [6] it was 5.47. Also, the CC50 in data set [3] was less than 6.96 µM. The “Ratio CC50/IC50” value in data set [7] is on record as less than 2.

On to `CC(=O)[C@]1(O)CC[C@@]2(O)[C@]1(C)[C@H](OC(=O)/C=C(\C)C(C)C)C[C@@H]1[C@@]3(C)CC[C@H](O)CC3=CC[C@]12O` [CAUDATIN], for which, in the data set with Hepatitis B virus [2], the negative logarithm of the IC50 (pIC50) was less than 3.74. Moreover, the “Ratio CC50/IC50” value is given as 1.7 in data set [4], less than 1.3 in data set [5] and 6 in data set [7].

For the compound `CC(=O)[C@]1(O)CC[C@@]2(O)[C@]1(C)[C@H](OC(=O)/C=C(\C)C(C)C)C[C@@H]1[C@@]3(C)CC[C@H](OC(=O)/C=C/c4cccc(C(F)(F)F)c4)CC3=CC[C@]12O`, the pIC50 with Hepatitis B virus [1] is 3.95; in the data set with Hepatitis B virus [2], less than 2.92; in the data set with Hepatitis B virus [6], 4.83. In addition, the 50% cytotoxic concentration (CC50) in data set [3] was determined as 718 µM. Moreover, the “Ratio CC50/IC50” value in data set [4] is given as 6.4; in data set [7], 48.3.

Regarding `CC(=O)[C@]1(O)CC[C@@]2(O)[C@]1(C)[C@H](OC(=O)/C=C(\C)C(C)C)C[C@@H]1[C@@]3(C)CC[C@H](OC(=O)/C=C/c4cccc(OC(F)(F)F)c4)CC3=CC[C@]12O`, the figures for the pIC50 with Hepatitis B virus [1], in the data set on Hepatitis B virus [2] and in the data set on Hepatitis B virus [6] were 3.63, less than 3.23 and 5.24, respectively. Half-maximal cytotoxicity in data set [3] (CC50) was put at 584 µM. Moreover, the “Ratio CC50/IC50” value in data set [4] is reported as 2.5; in data set [7] it was 102.3.

In the case of `CC(=O)[C@]1(OC(=O)/C=C/c2ccc(Cl)cc2)CC[C@@]2(O)[C@]1(C)[C@H](OC(=O)/C=C(\C)C(C)C)C[C@@H]1[C@@]3(C)CC[C@H](OC(=O)/C=C/c4ccc(Cl)cc4)CC3=CC[C@]12O`, the pIC50 in the data set on Hepatitis B virus [1], in the data set with Hepatitis B virus [2] and with Hepatitis B virus [6] was less than 3.54 each time. In data set [3], this compound yielded a CC50 greater than 1160 µM.

For the compound `COc1cc(/C=C/C(=O)O[C@H]2CC[C@@]3(C)C(=CC[C@]4(O)[C@@H]3C[C@@H](OC(=O)/C=C(\C)C(C)C)[C@@]3(C)[C@]4(O)CC[C@@]3(O)C(C)=O)C2)ccc1OC(C)=O`, the figures for the pIC50 in the data set with Hepatitis B virus [1], in the data set with Hepatitis B virus [2] and in the data set on Hepatitis B virus [6] were greater than 5.00, 3.19 and 5.36, respectively. The compound further gave a cytotoxic concentration (CC50) in data set [3] of less than 9.97 µM. For the same compound, the “Ratio CC50/IC50” value in data set [7] is on record as less than 2.3.

Consider `CC(=O)[C@]1(O)CC[C@@]2(O)[C@]1(C)[C@H](OC(=O)/C=C(\C)C(C)C)C[C@@H]1[C@@]3(C)CC[C@H](OC(=O)/C=C/c4ccc(C)cc4)CC3=CC[C@]12O`, for which the pIC50 is 3.97 in the data set with Hepatitis B virus [1], less than 3.26 with Hepatitis B virus [2] and 4.92 in the data set on Hepatitis B virus [6]. This compound also showed a CC50 in data set [3] of 550 µM. The “Ratio CC50/IC50” value turned out to be 5.1 in data set [4] and 46 in data set [7].

For `CC(=O)[C@]1(O)CC[C@@]2(O)[C@]1(C)[C@H](OC(=O)/C=C(\C)C(C)C)C[C@@H]1[C@@]3(C)CC[C@H](OC(=O)/C=C/c4cc(C(F)(F)F)cc(C(F)(F)F)c4)CC3=CC[C@]12O`, the pIC50 in the data set on Hepatitis B virus [1] was 3.36; in the data set on Hepatitis B virus [2], 3.21; in the data set on Hepatitis B virus [6] it was less than 3.49. The compound also returned a CC50 in data set [3] greater than 1280 µM. For the same compound, the “Ratio CC50/IC50” value in data set [4] is greater than 3; in data set [5] it was greater than 2.1.

With `CC(=O)[C@]1(O)CC[C@@]2(O)[C@]1(C)[C@H](OC(=O)/C=C(\C)C(C)C)C[C@@H]1[C@@]3(C)CC[C@H](OC(=O)/C=C/c4ccc(O)c(O)c4)CC3=CC[C@]12O`, the values for the pIC50 in the data set on Hepatitis B virus [1], in the data set on Hepatitis B virus [2] and in the data set on Hepatitis B virus [6] were 4.79, less than 3.25 and 5.04, respectively. The CC50 in data set [3] came to 8.49 µM.

For the compound `CC(=O)[C@]1(O)CC[C@@]2(O)[C@]1(C)[C@H](OC(=O)/C=C(\C)C(C)C)C[C@@H]1[C@@]3(C)CC[C@H](OC(=O)/C=C/c4ccc(Cl)cc4)CC3=CC[C@]12O`, the pIC50 with Hepatitis B virus [1] was 3.92; with Hepatitis B virus [2] it was less than 3.15; with Hepatitis B virus [6], 4.79. Further, in data set [3], the midpoint of cytotoxicity, the CC50, lay at 701 µM. The “Ratio CC50/IC50” value is on record as 5.9 in data set [4] and 43.1 in data set [7].

In the case of `C[C@H](Cn1cnc2c(N)ncnc21)OCP(=O)(O)O` [TENOFOVIR ANHYDROUS], the figures for the pIC50 in the data set on Hepatitis B virus [2] and in the data set with Hepatitis B virus [6] were 2.94 and 6.17, respectively. This compound showed a cytotoxic concentration (CC50) in data set [3] greater than 1740 µM. For the same compound, the “Ratio CC50/IC50” value in data set [4] is listed as greater than 1.2; in data set [5], greater than 1.5; in data set [7] it was greater than 2560.2.

With `COc1cccc(/C=C/C(=O)O[C@H]2CC[C@@]3(C)C(=CC[C@]4(O)[C@@H]3C[C@@H](OC(=O)/C=C(\C)C(C)C)[C@@]3(C)[C@]4(O)CC[C@@]3(OC(=O)/C=C/c3cccc(OC)c3)C(C)=O)C2)c1`, the figures for the pIC50 with Hepatitis B virus [1], in the data set with Hepatitis B virus [2] and in the data set with Hepatitis B virus [6] were less than 2.86, less than 2.86 and less than 3.47, respectively. For the same compound, in data set [3], the half-maximal cytotoxic concentration (CC50) is greater than 1370 µM.

As for `CC(=O)[C@]1(OC(=O)/C=C/c2ccccc2[N+](=O)[O-])CC[C@@]2(O)[C@]1(C)[C@H](OC(=O)/C=C(\C)C(C)C)C[C@@H]1[C@@]3(C)CC[C@H](OC(=O)/C=C/c4ccccc4[N+](=O)[O-])CC3=CC[C@]12O`, the negative-log IC50 (pIC50) in the data set on Hepatitis B virus [1] was 3.94; in the data set with Hepatitis B virus [2], 3.28; in the data set on Hepatitis B virus [6] it was less than 3.36. In addition, the cytotoxic concentration (CC50) in data set [3] is greater than 1740 µM. Also, the “Ratio CC50/IC50” value in data set [4] was greater than 15; in data set [5], greater than 3.3.

In the case of `CC(=O)[C@]1(O)CC[C@@]2(O)[C@]1(C)[C@H](OC(=O)/C=C(\C)C(C)C)C[C@@H]1[C@@]3(C)CC[C@H](OC(=O)/C=C/c4c(F)c(F)c(F)c(F)c4F)CC3=CC[C@]12O`, the negative-log IC50 (pIC50) with Hepatitis B virus [1] was 4.58; in the data set on Hepatitis B virus [2], 3.45; in the data set with Hepatitis B virus [6] it was 5.00. Also, in data set [3], the 50% cytotoxic concentration (CC50) is less than 8.22 µM.

In the case of `COc1ccc(/C=C/C(=O)O[C@H]2CC[C@@]3(C)C(=CC[C@]4(O)[C@@H]3C[C@@H](OC(=O)/C=C(\C)C(C)C)[C@@]3(C)[C@]4(O)CC[C@@]3(OC(=O)/C=C/c3ccc(OC)c(OC)c3)C(C)=O)C2)cc1OC`, the negative logarithm of the IC50 (pIC50) in the data set with Hepatitis B virus [1] was 3.28; in the data set on Hepatitis B virus [2], 3.20; with Hepatitis B virus [6], less than 3.51. In data set [3], this compound showed a CC50 greater than 1210 µM. The “Ratio CC50/IC50” value in data set [4] is greater than 2.3; in data set [5], greater than 1.9.
